Drawing on ChEMBL document CHEMBL3797150, “Lupeol Isolated from Sorbus commixta Suppresses 1α,25-(OH)2D3-Mediated Osteoclast Differentiation and Bone Loss in Vitro and in Vivo” (J Nat Prod, 2016), this text covers Activity and inhibition for 1 compound.

The subject of data set [1] is Calvarial osteoblast. Nature of the data set: Effect on 1alpha,25-(OH)2D3-induced OPG mRNA expression in mouse calvarial osteoblasts at 5 and 10 uM after 24 hrs by RT-PCR method. Type of data set: functional, cell-based. In a few lines:
(§1)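 Calvarial osteoblasts from newborn mice grown 24 h in α-MEM with 10% FBS and 0.1 μM 1α,25-(OH)2D3, with or without compound. Total RNA reverse-transcribed, then PCR for RANKL (587 bp), OPG (720 bp), M-CSF (516 bp) and GAPDH (452 bp) as control. Products run on 2% agarose with ethidium bromide; three independent experiments.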

The nature of data set [2]: Cytotoxicity against mouse calvarial osteoblasts assessed as cell viability at 1 to 20 uM after 2 to 4 days by MTT assay. Type of data set: cell-based. The conditions noted are these: calvarial osteoblast. In a few lines: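 Primary calvarial osteoblasts from 1–2-day-old newborn mice (serial collagenase/dispase digests, fractions 2–5) exposed to 1, 5, 10, 20 μM for 2 days, or kept for at least 4 days with medium changed every 2–3 days; viability by MTT. Mean ± SD of three independent experiments.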
On the technique in general: Tetrazolium dyes change colour on reduction, which living cells bring about.

The nature of data set [3]: Downregulation of RANKL-induced ERK phosphorylation in mouse bone marrow macrophages after 15 mins by Western blot analysis in presence of M-CSF. In a few lines: (§2)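 Bone marrow macrophages from tibiae of 4–6-week ICR males, taken as cells adherent after 16–20 h in 50 ng/mL M-CSF. Treated with compound plus RANKL for 15 min, then lysed; phospho and total ERK, JNK and p38 detected by Western blot with ECL.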
(A western blot detects proteins with antibodies after separation by electrophoresis.)

The species entered for data set [4] is Mus musculus. The data set can be described thus: Decrease in 1alpha,25-(OH)2D3-induced RANKL levels in hypercalcemic C57BL/6 mouse serum at […] […] by ELISA method. The data set is classed as functional, organism-based. In a few lines: (§3)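 C57BL/6 males, 6 weeks old, groups of five; 1α,25-(OH)2D3 given subcutaneously on three consecutive days, then PBS or compound at 25 or 100 μg/kg/day for 3 days; sacrifice on day 8. Serum calcium and phosphate by colorimetric kits, RANKL by ELISA; mean ± SD, Student's t test.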

A short description of data set [5]: Downregulation of 1alpha,25-(OH)2D3-induced RANKL mRNA expression in mouse calvarial osteoblasts at 5 and 10 uM after 24 hrs by RT-PCR method. Type of data set: functional, cell-based. The conditions noted are these: Calvarial osteoblast. In a few lines:
as §1

The nature of data set [6]: Downregulation of RANKL-induced p38 MAPK phosphorylation in mouse bone marrow macrophages after 15 mins by Western blot analysis in presence of M-CSF. In a few lines: as §2
In data set [7] the test system is Osteoclast. Nature of the data set: Inhibition of bone resorption in mouse osteoclasts obtained from coculturing mouse calvarial osteoblasts with mouse bone marrow macrophages assessed as inhibition of pit formation at 20 uM after 48 hrs by Mayer's hematoxylin staining based light microscopy. Type of data set: functional, cell-based. In a few lines:
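Mature osteoclasts from collagen-gel cocultures (0.1 μM 1α,25-(OH)2D3 or 10 μM PGE2; collagenase release) replated on dentin slices with compound for 48 h. Cells removed, slices stained with Mayer's hematoxylin, pits counted per slice by light microscopy at 100×; three independent experiments.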

Data set [8] is filed under the species Mus musculus. Nature of the data set: Decrease in 1alpha,25-(OH)2D3-induced phosphate levels in hypercalcemic C57BL/6 mouse serum at […]/day […]. Type of data set: functional, organism-based. In a few lines: as §3
In data set [9] the test system is Calvarial osteoblast. The data set can be described thus: Effect on 1alpha,25-(OH)2D3-induced M-CSF mRNA expression in mouse calvarial osteoblasts at 5 and 10 uM after 24 hrs by RT-PCR method. Type of data set: functional, cell-based. In a few lines: as §1
Data set [10] deals with primary calvarial osteoblasts (Mus musculus). The data set can be described thus: Induction of primary calvarial osteoblasts differentiation assessed as alkaline phosphatase activity at 1 to 20 uM using p-nitrophenyl phosphate as substrate after 7 to 14 days in presence of 1alpha,25-(OH)2D3.
For data set [11], the species on record is Mus musculus. Nature of the data set: Decrease in 1alpha,25-(OH)2D3-induced calcium levels in hypercalcemic C57BL/6 mouse serum at […] for […]. Type of data set: functional, organism-based. In a few lines:
as §3

Data set [12] relates to Calvarial osteoblast. The data set can be described thus: Inhibition of 1alpha,25-(OH)2D3-induced osteoclasts differentiation in mouse calvarial osteoblasts cocultured with mouse bone marrow macrophages incubated for 6 days by TRAP staining based microscopy. The data set is classed as functional, cell-based. In a few lines:
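Bone marrow cells (1 × 10^7) cocultured 6 days with calvarial osteoblasts (1 × 10^6) in α-MEM with 10% FBS and 0.1 μM 1α,25-(OH)2D3. Cells fixed in formaldehyde and ethanol–acetone, then TRAP-stained; TRAP-positive cells with three or more nuclei counted as osteoclasts.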

A short description of data set [13]: Downregulation of RANKL-induced JNK phosphorylation in mouse bone marrow macrophages after 15 mins by Western blot analysis in presence of M-CSF. In a few lines:
as §2

Data set [14] has as its system primary calvarial osteoblasts (Mus musculus). The data set can be described thus: Induction of primary calvarial osteoblasts differentiation assessed as […] in alkaline phosphatase activity using p-nitrophenyl phosphate as substrate at 10 to 20 uM after 4 days.
Data set [15] is described as follows: Downregulation of RANKL-induced NFATc1 levels in mouse bone marrow macrophages at 5 to 20 uM after 24 hrs by Western blot analysis in presence of M-CSF. The data set is classed as functional, cell-based. Particulars: Macrophage. In a few lines:
(§4)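 Bone marrow macrophages made with 50 ng/mL M-CSF, exposed to compound and RANKL for 24 h; c-Fos and NFATc1 protein by Western blot, β-actin as loading control, ECL detection.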

Data set [16] has as its target T1, NF-kappa-B inhibitor alpha (Mus musculus) (UniProt Q9Z1E3).
T1 sequence (whole entry): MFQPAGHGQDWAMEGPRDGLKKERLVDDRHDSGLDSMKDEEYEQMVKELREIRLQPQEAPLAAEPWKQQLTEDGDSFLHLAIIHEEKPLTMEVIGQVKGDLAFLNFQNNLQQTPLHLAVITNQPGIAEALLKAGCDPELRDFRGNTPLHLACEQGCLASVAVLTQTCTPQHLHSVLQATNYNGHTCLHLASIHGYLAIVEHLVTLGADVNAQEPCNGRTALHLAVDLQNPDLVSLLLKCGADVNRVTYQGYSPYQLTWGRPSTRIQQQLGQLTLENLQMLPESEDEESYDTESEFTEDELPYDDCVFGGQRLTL
The data set can be described thus: Downregulation of RANKL-induced IkappaB alpha phosphorylation in mouse bone marrow macrophages at 5 to 20 uM after 30 mins by Western blot analysis in presence of M-CSF.

The test system of data set [17] is Mus musculus. Nature of the data set: Decrease in 1alpha,25-(OH)2D3-induced OPG levels in hypercalcemic C57BL/6 mouse serum at 5 to 100 ug/kg/day for 5 days. The data set is classed as functional, organism-based.
The nature of data set [18]: Downregulation of RANKL-induced c-fos levels in mouse bone marrow macrophages at 5 to 20 uM after 24 hrs by Western blot analysis in presence of M-CSF. Type of data set: functional, cell-based. The conditions noted are these: Macrophage. In a few lines:
as §4

The target of data set [19] is Transcription factor p65 (Mus musculus) (UniProt Q04207). Nature of the data set: Downregulation of RANKL-induced p65 phosphorylation in mouse bone marrow macrophages at 5 to 20 uM after 30 mins by Western blot analysis in presence of M-CSF.
Transcription factor p65 (Mus musculus), sequence (Q04207 whole entry): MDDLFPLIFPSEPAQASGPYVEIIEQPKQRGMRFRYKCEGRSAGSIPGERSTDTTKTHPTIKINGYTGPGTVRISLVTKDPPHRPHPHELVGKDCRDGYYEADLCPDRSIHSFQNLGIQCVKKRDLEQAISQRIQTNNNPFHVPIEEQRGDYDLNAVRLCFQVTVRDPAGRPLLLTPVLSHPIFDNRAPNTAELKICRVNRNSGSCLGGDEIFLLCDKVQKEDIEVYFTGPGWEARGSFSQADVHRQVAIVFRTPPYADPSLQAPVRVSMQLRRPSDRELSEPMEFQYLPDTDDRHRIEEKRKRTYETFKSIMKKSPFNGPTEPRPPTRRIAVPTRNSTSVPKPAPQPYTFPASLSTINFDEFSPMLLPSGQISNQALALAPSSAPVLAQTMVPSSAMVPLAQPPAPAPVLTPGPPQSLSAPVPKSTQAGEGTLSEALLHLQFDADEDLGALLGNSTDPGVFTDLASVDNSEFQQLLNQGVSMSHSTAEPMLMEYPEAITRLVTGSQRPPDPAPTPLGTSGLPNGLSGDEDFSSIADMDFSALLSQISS
Data set [20] shares this target. The data set can be described thus: Downregulation of RANKL-induced p65 nuclear translocation in mouse bone marrow macrophages at 5 to 20 uM after 30 mins by Western blot analysis in presence of M-CSF.
In data set [21] the test system is Osteoclast. Nature of the data set: Induction of disruption of 1alpha,25-(OH)2D3/PGE2-induced F-actin ring formation in mouse osteoclasts obtained from coculturing mouse calvarial osteoblasts with mouse bone marrow macrophages at 20 uM after 48 hrs by Alexa Fluor 488-conjugated phalloidin staining based fluorescence microscopy. The data set is classed as functional, cell-based. In a few lines: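 Bone marrow cells and calvarial osteoblasts cocultured 6–7 days on collagen with 0.1 μM 1α,25-(OH)2D3 or 10 μM PGE2; mature osteoclasts released with 0.2% collagenase (37 °C, 30 min). Treated 48 h, fixed in paraformaldehyde, F-actin rings stained with Alexa Fluor 488-phalloidin and viewed by fluorescence microscopy at 100×.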

Molecules are shown by their SMILES. Activity calls are given as the source filed them. The calls are words filed in the database; no cut-off is given here.

On to `C=C(C)[C@@H]1CC[C@]2(C)CC[C@]3(C)[C@H](CC[C@@H]4[C@@]5(C)CC[C@H](O)C(C)(C)[C@@H]5CC[C@]43C)[C@@H]12` [LUPEOL], for which the outcome in data set [1], in data set [8], in [9], in data set [10], in [11] and in data set [17] was inactive. Moreover, the Activity entry in [2] is reported as “Non-toxic”. Moreover, the inhibition result in data set [3] and in data set [6] was “Dose-dependent effect” throughout. Besides, the outcome in [4], in data set [5], in data set [14], in data set [15], in [16] and in data set [18] was Active. Further, the result in [19] and in [21] was Active. Moreover, the inhibition entry in data set [7], in [12] and in data set [20] was “Active” each time. For the same compound, the inhibition entry in data set [13] was “inactive”.
